In brackets after ≈: the same amount, converted by molar mass.
Legend:
[1] = tested on: Candida tropicalis; assay: Antifungal activity against Candida tropicalis after 48 hrs by NCCLS method; format: functional
In short: (§1)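 NCCLS yeast broth dilution; inocula from 48 h, 35 °C Sabouraud agar cultures diluted to 10⁶ CFU/mL; compounds from 10 mg/mL DMSO stock serially diluted in RPMI-1640, added to equal volume of fungal suspension in round-bottom microplates; incubated 35 °C for 48–72 h; MIC in duplicate.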

[2] = tested on: Stenotrophomonas maltophilia; assay: Antibacterial activity against Stenotrophomonas maltophilia after 18 to 24 hrs by broth microdilution method; format: functional
In short: (§2)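 Broth microdilution per CLSI; compounds dissolved in DMSO at 10 mg/mL stock, serially diluted in Mueller Hinton Broth, mixed with equal volume of bacterial inoculum (final […]); incubated 37 °C for 18–24 h; MIC taken as lowest concentration preventing visible growth; duplicate determinations.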

[3] = tested on: Enterobacter cloacae; assay: Antibacterial activity against Enterobacter cloacae after 18 to 24 hrs by broth microdilution method; format: functional; in short: as §2
[4] = tested on: Enterococcus faecalis; assay: Antibacterial activity against Enterococcus faecalis after 18 to 24 hrs by broth microdilution method; format: functional; in short: as §2
[5] = tested on: Staphylococcus epidermidis; assay: Antibacterial activity against Staphylococcus epidermidis after 18 to 24 hrs by broth microdilution method; format: functional; in short: as §2
[6] = tested on: Mycobacterium tuberculosis; assay: Antimycobacterial activity against Mycobacterium tuberculosis H37Ra by twofold agar dilution method; format: functional
In short: (§3)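 Strains grown in Middlebrook 7H11 with OADC. Suspensions at McFarland 1 turbidity were diluted 1:10, 1:100 and 1:10,000 in Middlebrook 7H9. These were inoculated onto duplicate Middlebrook 7H11 plates containing serial concentrations of compound.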

[7] = tested on: Escherichia coli; assay: Antibacterial activity against Escherichia coli after 18 to 24 hrs by broth microdilution method; format: functional; in short: as §2
[8] = tested on: Mycolicibacterium smegmatis; assay: Antimycobacterial activity against Mycobacterium smegmatis MC2 155 after 72 hrs by broth microdilution method; format: functional; details: str. MC2 155, 72 h
In short: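 Strains were pre-grown in Middlebrook 7H11 with OADC. The microdilution assay ran in sealed 96-well plates at 37 °C and was read after 72 h for M. smegmatis mc²155 and after 7 days for M. bovis BCG.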

[9] = tested on: Staphylococcus aureus; assay: Antibacterial activity against Staphylococcus aureus after 18 to 24 hrs by broth microdilution method; format: functional; in short: as §2
[10] = tested on: Candida albicans; assay: Antifungal activity against Candida albicans after 48 hrs by NCCLS method; format: functional; in short: as §1
[11] = tested on: Mycobacterium tuberculosis; assay: Antimycobacterial activity against Mycobacterium tuberculosis H37Rv by twofold agar dilution method; format: functional; in short: as §3
[12] = tested on: Klebsiella pneumoniae; assay: Antibacterial activity against Klebsiella pneumoniae after 18 to 24 hrs by broth microdilution method; format: functional; in short: as §2
[13] = tested on: Pseudomonas aeruginosa; assay: Antibacterial activity against Pseudomonas aeruginosa after 18 to 24 hrs by broth microdilution method; format: functional; in short: as §2
[14] = tested on: Acinetobacter baumannii; assay: Antibacterial activity against Acinetobacter baumannii after 18 to 24 hrs by broth microdilution method; format: functional; in short: as §2
[15] = Cytotoxicity against human MT4 cells after 96 hrs by MTT assay; format: cell-based
In short: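 Exponentially growing MT-4 cells (CD4+ T-cells carrying integrated HTLV-1) seeded at 1 × 10⁵ cells/mL in RPMI-1640 with 10% FCS, penicillin and streptomycin; exposed to serial compound dilutions at 37 °C, humidified 5% CO₂; viability read by MTT after 96 h; CC50 derived.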

Structure (SMILES): Cn1nnc2c3c(ccc21)c(=O)c(C(=O)O)cn3CC1CCC1
- MIC [1]: > 64 µg/mL
- MIC [2]: > 64 µg/mL
- MIC [3]: > 64 µg/mL
- MIC [4]: > 64 µg/mL
- MIC [5]: > 64 µg/mL
- MIC [6]: 16 µg/mL (≈ 51.2 µM)
- MIC [7]: > 64 µg/mL
- MIC [8]: 64 µg/mL (≈ 205 µM)
- MIC [9]: > 64 µg/mL
- MIC [10]: > 64 µg/mL
- MIC [11]: 32 µg/mL (≈ 102 µM)
- MIC [12]: > 64 µg/mL
- MIC [13]: > 64 µg/mL
- MIC [14]: > 64 µg/mL

Structure (SMILES): C=C(C)Cn1cc(C(=O)O)c(=O)c2ccc3c(nnn3C)c21
- MIC [1]: > 64 µg/mL
- MIC [2]: > 64 µg/mL
- MIC [3]: > 64 µg/mL
- MIC [4]: > 64 µg/mL
- MIC [5]: > 64 µg/mL
- MIC [6]: 32 µg/mL (≈ 107 µM)
- MIC [7]: > 64 µg/mL
- MIC [8]: 64 µg/mL (≈ 215 µM)
- MIC [9]: > 64 µg/mL
- MIC [10]: > 64 µg/mL
- MIC [11]: 64 µg/mL (≈ 215 µM)
- MIC [12]: > 64 µg/mL
- MIC [13]: > 64 µg/mL
- MIC [14]: > 64 µg/mL

Structure (SMILES): C=CCn1cc(C(=O)O)c(=O)c2ccc3c(nnn3Cc3ccccc3)c21
- MIC [1]: > 64 µg/mL
- MIC [2]: > 64 µg/mL
- MIC [3]: > 64 µg/mL
- MIC [4]: > 64 µg/mL
- MIC [5]: > 64 µg/mL
- MIC [6]: 4 µg/mL (≈ 11.1 µM)
- MIC [7]: > 64 µg/mL
- MIC [8]: > 128 µg/mL
- MIC [9]: > 64 µg/mL
- MIC [10]: > 64 µg/mL
- MIC [11]: 64 µg/mL (≈ 178 µM)
- MIC [12]: > 64 µg/mL
- MIC [13]: > 64 µg/mL
- MIC [14]: > 64 µg/mL

Structure (SMILES): O=C(O)c1cn(C2CC2)c2cc(N3CCNCC3)c(F)cc2c1=O [CIPROFLOXACIN]
- MIC [6]: 0.5 µg/mL (≈ 1.51 µM)
- MIC [8]: 0.125 µg/mL (≈ 0.377 µM)
- MIC [11]: 0.5 µg/mL (≈ 1.51 µM)

Structure (SMILES): CCOC(=O)c1cn(C(C)(C)C)c2c(ccc3c2nnn3C)c1=O
- MIC [1]: > 64 µg/mL
- MIC [2]: > 64 µg/mL
- MIC [3]: > 64 µg/mL
- MIC [4]: > 64 µg/mL
- MIC [5]: > 64 µg/mL
- MIC [6]: 4 µg/mL (≈ 12.2 µM)
- MIC [7]: > 64 µg/mL
- MIC [8]: 16 µg/mL (≈ 48.7 µM)
- MIC [9]: > 64 µg/mL
- MIC [10]: > 64 µg/mL
- MIC [11]: 32 µg/mL (≈ 97.5 µM)
- MIC [12]: > 64 µg/mL
- MIC [13]: > 64 µg/mL
- MIC [14]: > 64 µg/mL

Structure (SMILES): CN[C@@H]1[C@H](O[C@H]2[C@H](O[C@H]3[C@H](O)[C@@H](O)[C@H](N=C(N)N)[C@@H](O)[C@@H]3N=C(N)N)O[C@@H](C)[C@]2(O)C=O)O[C@@H](CO)[C@H](O)[C@H]1O [STREPTOMYCIN]
- MIC [6]: 1 µg/mL (≈ 1.72 µM)
- MIC [11]: 1 µg/mL (≈ 1.72 µM)

Structure (SMILES): Cn1nnc2c3c(ccc21)c(=O)c(C(=O)O)cn3CC1CC1
- MIC [1]: > 64 µg/mL
- MIC [2]: > 64 µg/mL
- MIC [3]: > 64 µg/mL
- MIC [4]: > 64 µg/mL
- MIC [5]: > 64 µg/mL
- MIC [6]: 16 µg/mL (≈ 53.6 µM)
- MIC [7]: > 64 µg/mL
- MIC [8]: 64 µg/mL (≈ 215 µM)
- MIC [9]: > 64 µg/mL
- MIC [10]: > 64 µg/mL
- MIC [11]: 32 µg/mL (≈ 107 µM)
- MIC [12]: > 64 µg/mL
- MIC [13]: > 64 µg/mL
- MIC [14]: > 64 µg/mL

Structure (SMILES): CCOC(=O)c1cn(CC2CCC2)c2c(ccc3c2nnn3C)c1=O
- MIC [1]: > 64 µg/mL
- MIC [2]: > 64 µg/mL
- MIC [3]: > 64 µg/mL
- MIC [4]: > 64 µg/mL
- MIC [5]: > 64 µg/mL
- MIC [6]: > 128 µg/mL
- MIC [7]: > 64 µg/mL
- MIC [8]: > 128 µg/mL
- MIC [9]: > 64 µg/mL
- MIC [10]: > 64 µg/mL
- MIC [11]: 64 µg/mL (≈ 188 µM)
- MIC [12]: > 64 µg/mL
- MIC [13]: > 64 µg/mL
- MIC [14]: > 64 µg/mL

Structure (SMILES): Cn1cc(C(=O)O)c(=O)c2ccc3c(nnn3Cc3ccccc3)c21
- MIC [1]: > 64 µg/mL
- MIC [2]: > 64 µg/mL
- MIC [3]: > 64 µg/mL
- MIC [4]: > 64 µg/mL
- MIC [5]: > 64 µg/mL
- MIC [6]: 4 µg/mL (≈ 12 µM)
- MIC [7]: > 64 µg/mL
- MIC [8]: 32 µg/mL (≈ 95.7 µM)
- MIC [9]: > 64 µg/mL
- MIC [10]: > 64 µg/mL
- MIC [11]: 8 µg/mL (≈ 23.9 µM)
- MIC [12]: > 64 µg/mL
- MIC [13]: > 64 µg/mL
- MIC [14]: > 64 µg/mL
- CC50 at 96 h [15]: > 100 µg/mL

Structure (SMILES): CCOC(=O)c1cn(C)c2c(ccc3c2nnn3Cc2ccccc2)c1=O
- MIC [1]: > 64 µg/mL
- MIC [2]: > 64 µg/mL
- MIC [3]: > 64 µg/mL
- MIC [4]: > 64 µg/mL
- MIC [5]: > 64 µg/mL
- MIC [6]: > 128 µg/mL
- MIC [7]: > 64 µg/mL
- MIC [8]: > 128 µg/mL
- MIC [9]: > 64 µg/mL
- MIC [10]: > 64 µg/mL
- MIC [11]: 64 µg/mL (≈ 177 µM)
- MIC [12]: > 64 µg/mL
- MIC [13]: > 64 µg/mL
- MIC [14]: > 64 µg/mL

Reference: ChEMBL document CHEMBL1649406, “Synthesis and anti-mycobacterial activities of triazoloquinolones” (Eur J Med Chem, 2011)
